Bioassay records from PubChem BioAssay.
Only some compounds are listed: those with a hit (about 3.9% of all), similar ones and a draw of the others.
Gli-Sufu antag – blocks Gli-Sufu signaling in a luciferase reporter; Sufu-KO-LIGHT fibroblasts, Gli luciferase reporter luminescence; inhibition, % at 5 µM; 0.74% of 340,000 active; AID 588413;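 active means inhibition above about 55%, limit read from the data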
UPR XBP1 act – activators of adaptive arm of unfolded protein response (XBP1) | CHO-XBP1 luciferase reporter, IRE1-XBP1 UPR activation, luminescence; percent of tunicamycin response, DMSO as zero | activation, % at 20 µM | 0.33% of 330,000 active;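 active means versus positive control, 20 µM dose yields 30% or more activation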
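Material: IRE1-XBP1 luciferase reporter CHO line / Quantity: one thousand reporter cells per well / Buffer or medium: F12 with 10% serum / Compound: 20 µM single concentration, DMSO 1% / Times: 6 h treatment, 37 °C / Detection: Steady-Glo luciferase glow luminescence, 10 min after reagent addition / Benchmarks: tunicamycin high, DMSO low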
CHOP inh – blocks CHOP induction under ER stress. CHO-K1 CHOP-promoter luciferase, tunicamycin-induced, 15-18 h. inhibition, % at 10 µM. 3.8% of 220,000 active. AID 2732;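 active means compounds that reduced the stress-induced luciferase reporter signal by more than about 70% of percent inhibition, limit read from the data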
CHOP UPR activ – apoptotic UPR (CHOP) activation; 0.34% of 330,000 active; CHO-CHOP luciferase reporter, luminescence; percent of tunicamycin response over DMSO baseline; activation, % at 10 µM;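 active means at 10 µM dose, activation of 40% or more, normalized to positive control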
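Assay system: CHO cells with stable CHOP pathway luciferase reporter; Buffer or medium: F12 plus 10% serum; Times: 16-18 h cell attachment, then 6 h compound exposure, 37 °C; Signal: luciferase luminescence; Read-out basis: percent activation relative to tunicamycin control; Control set: tunicamycin high control, DMSO low control.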
697 NFkB inh – lowers PMA/ionomycin-induced NF-kB signal in 697 B cells; 697 B-cell NF-kB luciferase reporter, 16 h; inhibition, % at 4 µM; 0.33% of 330,000 active; in the data active means inhibition above about 35%
Jurkat NFkB inh – inhibitors of the PMA/ionomycin-induced NF-kB reporter in Jurkat cells; 0.53% of 330,000 active; PMA/ionomycin-induced NF-kB luciferase reporter, luminescence; AID 435003; inhibition, % at 4 µM; in the data active means inhibition above about 50%
Jurkat NFkB conf – lowers PMA/ionomycin-induced NF-kB signal in Jurkat cells; Jurkat NF-kB luciferase, 16 h; inhibition, % at 4 µM; shares compounds with Jurkat NFkB inh; 27% of 2,700 active; AID 435020;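 active means inhibition reaching about 45% at 4 µM in either replicate, limit read from the data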
697 NFkB conf – inhibitors of the PMA/ionomycin-induced NF-kB reporter in 697 B cells, retest | shares compounds with 697 NFkB inh | 697 B-cell NF-kB luciferase, 16 h | inhibition, % at 4 µM | 35% of 2,000 active | AID 449746; in the data active means inhibition mostly above about 28%, no sharp cut-off; inactive means mostly below about 22%
Numbers stand for hits.

For O=C1c2ccccc2C(=O)N1c1cccnc1 the results were Gli-Sufu antag inactive, UPR XBP1 act inactive, CHOP inh inactive, CHOP UPR activ inactive, 697 NFkB inh 45, Jurkat NFkB inh 53, Jurkat NFkB conf inactive and 697 NFkB conf inactive.
For CC(C)c1ccc(/C=C/C(=O)NC2=NCCS2)cc1 the results were UPR XBP1 act inactive, CHOP inh inactive, CHOP UPR activ inactive, 697 NFkB inh inactive, Jurkat NFkB inh inactive and Jurkat NFkB conf inactive.
For COc1ccc2oc(C(=O)Nc3nccs3)c(C)c2c1 the results were Gli-Sufu antag inactive, UPR XBP1 act inactive, CHOP UPR activ inactive, 697 NFkB inh inactive, Jurkat NFkB inh inactive, Jurkat NFkB conf inactive and 697 NFkB conf inactive.
For Cc1cc(CSc2ccccc2)ccc1NC(=O)c1ccc(CN2CCOCC2)cc1 the results were Gli-Sufu antag inactive, UPR XBP1 act inactive, CHOP inh inactive, CHOP UPR activ inactive, 697 NFkB inh 49, Jurkat NFkB inh 70, Jurkat NFkB conf 73 and 697 NFkB conf 47.
For COCCC(=O)N1CCC(Oc2ccc(C(=O)NCCC3=CCCCC3)cc2)CC1 the results were Gli-Sufu antag inactive, UPR XBP1 act inactive, CHOP UPR activ inactive, 697 NFkB inh inactive and Jurkat NFkB inh inactive.
Screening Cc1cc(C(=O)NC2CCCc3c2cnn3-c2cccc(C)c2C)n(C)n1 (configuration not stated) returned Gli-Sufu antag 81, UPR XBP1 act inactive, CHOP UPR activ inactive, 697 NFkB inh 77, Jurkat NFkB inh 72, Jurkat NFkB conf 78 and 697 NFkB conf 96.
O=C(/C=C/c1cccc(C(F)(F)F)c1)OCC(=O)N1CCN(c2ccccc2)CC1 was read as Gli-Sufu antag inactive, UPR XBP1 act inactive, CHOP UPR activ inactive, 697 NFkB inh inactive and Jurkat NFkB inh inactive.
Screening COc1ccccc1C(=O)NCC(=O)n1nc(C)cc1C returned Gli-Sufu antag inactive, UPR XBP1 act inactive, CHOP inh inactive, CHOP UPR activ inactive, 697 NFkB inh inactive and Jurkat NFkB inh inactive.
c1ccc2[nH]c(Cn3nnc4ccccc43)nc2c1 was read as Gli-Sufu antag inactive, UPR XBP1 act inactive, CHOP UPR activ inactive, 697 NFkB inh inactive and Jurkat NFkB inh inactive.
Cc1ccccc1Nc1nc(N)nc(COC(=O)c2cccn2C)n1 was read as Gli-Sufu antag inactive, UPR XBP1 act inactive, CHOP inh inactive, CHOP UPR activ inactive, 697 NFkB inh inactive and Jurkat NFkB inh inactive.
CN(C)c1ccc(C2CNC(c3ccc(Cl)c([N+](=O)[O-])c3)c3[nH]c4ccccc4c32)cc1 (configuration not stated) was read as Gli-Sufu antag inactive, UPR XBP1 act inactive, CHOP inh inactive, CHOP UPR activ inactive, 697 NFkB inh inactive and Jurkat NFkB inh inactive.
Screening Cn1nccc1C(=O)NC1CCCc2c1cnn2-c1ccc(C(C)(C)C)cc1 (configuration not stated) returned Gli-Sufu antag 76, UPR XBP1 act inactive, CHOP UPR activ inactive, 697 NFkB inh 44, Jurkat NFkB inh 66, Jurkat NFkB conf 71 and 697 NFkB conf 103.
`Nc1nn2cc(-c3ccccc3)nc2c2ccccc12` gave Gli-Sufu antag inactive, UPR XBP1 act inactive, CHOP inh inactive, CHOP UPR activ inactive, 697 NFkB inh inactive, Jurkat NFkB inh inactive and Jurkat NFkB conf inactive.
Screening O=C(CN1C(=O)NC2(CCCC2)C1=O)NNC(=O)c1ccccc1 returned Gli-Sufu antag inactive, UPR XBP1 act inactive, CHOP UPR activ inactive, 697 NFkB inh inactive and Jurkat NFkB inh inactive.
For Cc1ccc2nc(Cl)c(/C=N/Nc3ccc(C(=O)O)cc3)cc2c1 the results were Gli-Sufu antag inactive, UPR XBP1 act inactive, CHOP inh inactive, CHOP UPR activ inactive, 697 NFkB inh inactive, Jurkat NFkB inh inactive and 697 NFkB conf inactive.
Screening Cc1cc(C(=O)CN2C(=O)CN(C)C2=O)c(C)n1-c1cccc(S(=O)(=O)N2CCOCC2)c1 returned Gli-Sufu antag inactive, UPR XBP1 act inactive, CHOP inh inactive, CHOP UPR activ inactive, 697 NFkB inh inactive and Jurkat NFkB inh inactive.
C(=N\Nc1nc2ccccc2s1)/c1ccco1 was read as Gli-Sufu antag inactive, UPR XBP1 act inactive, CHOP inh inactive, CHOP UPR activ inactive, 697 NFkB inh inactive, Jurkat NFkB inh inactive, Jurkat NFkB conf inactive and 697 NFkB conf inactive.
CCOC(=O)/C(C#N)=C\c1cccnc1 was read as Gli-Sufu antag inactive, UPR XBP1 act inactive, CHOP inh inactive, CHOP UPR activ inactive, 697 NFkB inh inactive and Jurkat NFkB inh inactive.
For Cc1ccsc1/C=N/Nc1nc2ccccc2s1 the results were Gli-Sufu antag inactive, UPR XBP1 act inactive, CHOP inh inactive, CHOP UPR activ inactive, 697 NFkB inh inactive, Jurkat NFkB inh inactive, Jurkat NFkB conf inactive and 697 NFkB conf inactive.
For NC(=O)c1ccccc1OCC(=O)Nc1ccc(Cl)c(Cl)c1 the results were Gli-Sufu antag inactive, UPR XBP1 act inactive, CHOP inh inactive, CHOP UPR activ inactive, 697 NFkB inh inactive, Jurkat NFkB inh inactive, Jurkat NFkB conf inactive and 697 NFkB conf inactive.
Screening CCc1ccc(NC(=O)c2cnn(-c3ccccc3)c2C)cc1 returned Gli-Sufu antag inactive, UPR XBP1 act inactive, CHOP inh inactive, CHOP UPR activ inactive, 697 NFkB inh inactive, Jurkat NFkB inh inactive, Jurkat NFkB conf inactive and 697 NFkB conf inactive.
CCCCN(C)C(=O)c1cc2cc3ccc(OC)cc3nc2s1 was read as Gli-Sufu antag inactive, UPR XBP1 act inactive, CHOP inh inactive, CHOP UPR activ inactive, 697 NFkB inh inactive, Jurkat NFkB inh inactive, Jurkat NFkB conf inactive and 697 NFkB conf inactive.
For CC(C)(C)C(=O)/C(=C/c1ccncc1)n1cncn1 the results were Gli-Sufu antag inactive, UPR XBP1 act inactive, CHOP inh 85, CHOP UPR activ inactive, 697 NFkB inh 37, Jurkat NFkB inh 54, Jurkat NFkB conf inactive and 697 NFkB conf 42.
For Cc1ccc(N/C=C/C(=O)c2cccs2)cc1 the results were Gli-Sufu antag inactive, UPR XBP1 act inactive, CHOP inh inactive, CHOP UPR activ inactive, 697 NFkB inh inactive, Jurkat NFkB inh inactive, Jurkat NFkB conf inactive and 697 NFkB conf inactive.
O=C(COC(=O)c1ccc(F)cc1F)Nc1cccc(S(=O)(=O)N2CCOCC2)c1 was read as Gli-Sufu antag inactive, UPR XBP1 act inactive, CHOP UPR activ inactive, 697 NFkB inh inactive and Jurkat NFkB inh inactive.
CCOc1ccc2oc(C(=O)Nc3nccs3)c(C)c2c1 was read as Gli-Sufu antag inactive, UPR XBP1 act inactive, CHOP UPR activ inactive, 697 NFkB inh inactive, Jurkat NFkB inh inactive, Jurkat NFkB conf inactive and 697 NFkB conf inactive.
For O=C(N/N=C/c1cccs1)c1cc(-c2ccncc2)nc2ccccc12 the results were Gli-Sufu antag inactive and CHOP inh inactive.
